Data set [1] is described as follows: Aqueous solubility of compound. Type of data set: physicochemical. In short, it runs like this:
(§1)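 Solubility measured in 0.1 M sodium phosphate buffer, pH 7.4, containing 1% DMSO.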

The nature of data set [2]: Solubility of compound in pH 7.4 sodium phosphate buffer. Type of data set: physicochemical. The gist of the method: as §1
Data set [3] deals with T1, Bifunctional epoxide hydrolase 2 (Homo sapiens, UniProt P34913).
T1 sequence (P34913 whole entry): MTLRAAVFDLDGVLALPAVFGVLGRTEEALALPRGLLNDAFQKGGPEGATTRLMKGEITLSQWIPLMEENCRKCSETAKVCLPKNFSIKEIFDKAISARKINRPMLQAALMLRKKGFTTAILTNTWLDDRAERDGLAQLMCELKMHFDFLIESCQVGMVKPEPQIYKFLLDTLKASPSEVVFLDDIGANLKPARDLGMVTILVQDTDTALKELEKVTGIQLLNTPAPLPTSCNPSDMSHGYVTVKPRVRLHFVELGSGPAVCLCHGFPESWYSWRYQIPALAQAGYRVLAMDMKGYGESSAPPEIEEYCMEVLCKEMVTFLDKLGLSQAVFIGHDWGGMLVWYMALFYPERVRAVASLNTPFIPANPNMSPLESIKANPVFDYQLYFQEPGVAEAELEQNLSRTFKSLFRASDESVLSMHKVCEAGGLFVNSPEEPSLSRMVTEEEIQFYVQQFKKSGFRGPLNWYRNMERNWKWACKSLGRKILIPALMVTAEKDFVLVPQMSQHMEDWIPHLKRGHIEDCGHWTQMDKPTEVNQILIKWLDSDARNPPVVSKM
As to the kind of experiment: Inhibition of human soluble epoxide hydrolase by kinetic fluorescent assay. The gist of the method: (§2)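 Kinetic fluorescent read-out of sEH activity; each reported value is the mean of three separate experiments.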

In data set [4] the target is T1, Bifunctional epoxide hydrolase 2. As to the kind of experiment: Inhibition of human soluble epoxide hydrolase using cyano(2methoxy naphthalen-6-yl)methyl trans-(3-phenyloxyran-2-yl)methylcarbonate as substrate preincubated for 5 mins followed by substrate addition and measured after 10 mins by fluorescence based assay. In short, it runs like this: as §2

Molecules are shown by their SMILES. Converted amounts (≈) assume the structure as drawn.

One may read the solubility as how much of the substance goes into solution per volume. A high value points to a readily soluble substance. With `O=C(Nc1ccc(OC(F)(F)F)cc1)N[C@H]1CC[C@H](Oc2ccc(C(=O)O)cc2)CC1`, in data set [1], the concentration in solution (solubility) was 5 µM (≈ 2.19 µg/mL).
With `CC(NC(=O)Nc1ccccc1F)C12CC3CC(CC(C3)C1)C2` (stereo not given), the concentration in solution in data set [2] (solubility) came to 55 µM (≈ 17.4 µg/mL).
As usually defined, the IC50 is the midpoint of a concentration-inhibition curve. A higher IC50 goes with weaker potency. `O=C(O)c1ccc(O[C@H]2CC[C@H](N3C(=O)C(=O)N(c4ccc(OC(F)(F)F)cc4)C3=O)CC2)cc1` showed a solubility in data set [2] of 210 µM (≈ 103 µg/mL). In data set [3], this compound registered a concentration for half-maximal inhibition (IC50) of 0.0077 µM.
Turning to `O=C(NCC12CC3CC(CC(C3)C1)C2)Nc1ccccc1F`, the concentration in solution in data set [2] (solubility) was 65 µM (≈ 19.7 µg/mL). The compound further came in with an IC50 in data set [3] of 0.0007 µM.
Compound `O=C(Nc1ccc(C23CC4CC(CC(C4)C2)C3)cc1)Nc1ccccc1F` showed a solubility in data set [2] of 85 µM (≈ 31 µg/mL).
As for `O=C1C(=O)N(CCC23CC4CC(CC(C4)C2)C3)C(=O)N1CCCCCCCCN1C(=O)C(=O)N(CCC23CC4CC(CC(C4)C2)C3)C1=O`, in data set [2], the concentration in solution (solubility) came to 600 µM (≈ 398 µg/mL). Also, the concentration for half-maximal inhibition (IC50) in data set [3] is 0.438 µM.
Take `O=C(Nc1ccccc1F)NC1C2CC3CC(C2)CC1C3` (stereo not given): the solubility in data set [2] is 85 µM (≈ 24.5 µg/mL). Moreover, in data set [3], the IC50 amounted to 0.001 µM.
Consider `CCC(CC12CC3CC(CC(C3)C1)C2)NC(=O)NC12CC3CC(C)(C1)C[C@@](C)(C3)C2` (stereo not given in full), for which, in data set [4], the IC50 turned out to be 0.0138 µM. In data set [2], this compound gave a solubility of 40 µM (≈ 16.5 µg/mL).
The compound `O=C1C(=O)N(CCC23CC4CC(CC(C4)C2)C3)C(=O)N1CCCCCCN1C(=O)C(=O)N(CCC23CC4CC(CC(C4)C2)C3)C1=O` gave a solubility in data set [2] of 1300 µM (≈ 825 µg/mL). Half-maximal inhibition in data set [3] (IC50) required 0.092 µM.
For `O=C1C(=O)N(C2C3CC4CC(C3)CC2C4)C(=O)N1c1ccccc1F` (stereo not given) the same measures were 250 µM (≈ 85.6 µg/mL) and 6.13 µM.
Compound `O=C(O)c1ccc(O[C@H]2CC[C@H](N3C(=O)C(=O)N(C45CC6CC(CC(Cl)(C6)C4)C5)C3=O)CC2)cc1` yielded a solubility in data set [2] of 250 µM (≈ 125 µg/mL). In addition, in data set [3], the IC50 was determined as 0.0004 µM.
In the case of `O=C(NCCCCCCCCNC(=O)NCCC12CC3CC(CC(C3)C1)C2)NCCC12CC3CC(CC(C3)C1)C2`, the half-maximal inhibitory concentration (IC50) in data set [4] was found to be 0.0015 µM. The compound also had a solubility in data set [2] of 75 µM (≈ 41.6 µg/mL).
Take `O=C1C(=O)N(C23CC4CC(CC(C4)C2)C3)C(=O)N1CCCCCCN1C(=O)C(=O)N(C23CC4CC(CC(C4)C2)C3)C1=O`: in data set [2], the concentration in solution (solubility) came to 120 µM (≈ 69.4 µg/mL). In data set [3], this compound yielded an IC50 of 0.0016 µM.
For `CC12CC3CC(C)(C1)CC(N1C(=O)C(=O)N(C4C5CC6CC(C5)CC4C6)C1=O)(C3)C2` (stereo not given) the same measures were 100 µM (≈ 41.1 µg/mL) and 0.0228 µM.
For `O=C1C(=O)N(c2ccccc2F)C(=O)N1CC12CC3CC(CC(C3)C1)C2` the same measures were 350 µM (≈ 125 µg/mL) and 0.311 µM.
In the same order, the values of `O=C(NC1CCCCCC1)N[C@H]1CC[C@H](Oc2ccc(C(=O)O)cc2)CC1` are 100 µM (≈ 37.4 µg/mL) and 0.0045 µM.
The compound `O=C1C(=O)N(CCC23CC4CC(CC(C4)C2)C3)C(=O)N1CCCCN1C(=O)C(=O)N(CCC23CC4CC(CC(C4)C2)C3)C1=O` showed a solubility in data set [2] of 900 µM (≈ 546 µg/mL). This compound returned an IC50 in data set [3] of 0.294 µM.
Regarding `O=C(NC12CC3CC(CC(Cl)(C3)C1)C2)N[C@H]1CC[C@H](Oc2ccc(C(=O)O)cc2)CC1`, the IC50 in data set [4] worked out at 0.0004 µM. The compound further came in with a solubility in data set [2] of 500 µM (≈ 223 µg/mL).
As for `CC(N1C(=O)C(=O)N(c2ccccc2F)C1=O)C12CC3CC(CC(C3)C1)C2` (stereo not given), the solubility in data set [2] came to 900 µM (≈ 333 µg/mL). Moreover, the midpoint of inhibition in data set [3], the IC50, lay at 0.466 µM.
Take `O=C(NCCCCNC(=O)NCCC12CC3CC(CC(C3)C1)C2)NCCC12CC3CC(CC(C3)C1)C2`: in data set [4], half-maximal inhibition (IC50) was put at 0.0034 µM. In data set [2], this compound had a solubility of 100 µM (≈ 49.9 µg/mL).
The compound `O=C1C(=O)N(C23CC4CC(CC(C4)C2)C3)C(=O)N1CCCCCCCCN1C(=O)C(=O)N(C23CC4CC(CC(C4)C2)C3)C1=O` registered a solubility in data set [2] of 110 µM (≈ 66.7 µg/mL). In data set [3], this compound showed a concentration for half-maximal inhibition (IC50) of 0.0038 µM.
The compound `CCC(CC12CC3CC(CC(C3)C1)C2)N1C(=O)C(=O)N(CCCCN2C(=O)C(=O)N(C(CC)CC34CC5CC(CC(C5)C3)C4)C2=O)C1=O` (stereo not given) displayed a solubility in data set [2] of 90 µM (≈ 59.7 µg/mL). In data set [3], this compound yielded a half-maximal inhibitory concentration (IC50) of 0.0084 µM.
For `O=C1C2CC3CC1CC(N1C(=O)C(=O)N(C45CC6CC(C4)C(=O)C(C6)C5)C1=O)(C3)C2` the same measures were 150 µM (≈ 61.6 µg/mL) and 8.42 µM.
In the same order, the values of `O=C1C(=O)N(CC23CC4CC(CC(C4)C2)C3)C(=O)N1CCN(CCN1C(=O)C(=O)N(CC23CC4CC(CC(C4)C2)C3)C1=O)CCN1C(=O)C(=O)N(CC23CC4CC(CC(C4)C2)C3)C1=O` are 650 µM (≈ 573 µg/mL) and 0.0803 µM.
For `O=C(NCCCCCCNC(=O)NCCC12CC3CC(CC(C3)C1)C2)NCCC12CC3CC(CC(C3)C1)C2`, the IC50 in data set [4] is 0.0008 µM. For the same compound, in data set [2], the concentration in solution (solubility) was 80 µM (≈ 42.1 µg/mL).
As for `O=C(NC12CC3CC(C1)C(=O)C(C3)C2)NC12CC3CC(C1)C(=O)C(C3)C2`, in data set [2], the solubility is 1750 µM (≈ 624 µg/mL). In data set [3], this compound registered a half-maximal inhibitory concentration (IC50) of 0.012 µM.
As for `O=C(NCCN(CCNC(=O)NCC12CC3CC(CC(C3)C1)C2)CCNC(=O)NCC12CC3CC(CC(C3)C1)C2)NCC12CC3CC(CC(C3)C1)C2`, the solubility in data set [2] worked out at 70 µM (≈ 50.4 µg/mL). In data set [3], this compound came in with an IC50 of 0.0067 µM.
In the same order, the values of `CCC(CC12CC3CC(CC(C3)C1)C2)N1C(=O)C(=O)N(CCCCCCCCN2C(=O)C(=O)N(C(CC)CC34CC5CC(CC(C5)C3)C4)C2=O)C1=O` (stereo not given) are 100 µM (≈ 71.9 µg/mL) and 0.65 µM.
Regarding `CC12CC3CC(C)(C1)CC(NC(=O)NC1C4CC5CC(C4)CC1C5)(C3)C2` (stereo not given), the IC50 in data set [4] is 0.0096 µM. The amount in solution in data set [2] (solubility) came to 20 µM (≈ 7.13 µg/mL).
`O=C(O)c1ccc(O[C@H]2CC[C@H](N3C(=O)C(=O)N(C4CCCCCC4)C3=O)CC2)cc1` returned a solubility in data set [2] of 280 µM (≈ 120 µg/mL). The compound further came in with an IC50 in data set [3] of 0.0868 µM.
For `O=C1C(=O)N(c2ccccc2F)C(=O)N1c1ccc(C23CC4CC(CC(C4)C2)C3)cc1` the same measures were 250 µM (≈ 105 µg/mL) and 0.16 µM.
With `CC12CC3CC(C)(C1)CC(N1C(=O)C(=O)N(c4ccccc4F)C1=O)(C3)C2`, the solubility in data set [2] amounted to 200 µM (≈ 74.1 µg/mL). In data set [3], this compound displayed an IC50 of 0.371 µM.
For `CCC(CC12CC3CC(CC(C3)C1)C2)N1C(=O)C(=O)N(C23CC4CC(C)(C2)C[C@@](C)(C4)C3)C1=O` (stereo not given in full) the same measures were 100 µM (≈ 46.7 µg/mL) and 0.216 µM.
For `CC12CC3CC(C)(C1)CC(NC(=O)Nc1ccccc1F)(C3)C2` the same measures were 65 µM (≈ 20.6 µg/mL) and 0.0036 µM.

Values taken from ChEMBL document CHEMBL4610022, “Imidazolidine-2,4,5- and pirimidine-2,4,6-triones - New primary pharmacophore for soluble epoxide hydrolase inhibitors with enhanced water solubility” (Bioorg Med Chem Lett, 2020).
